Assay results from ChEMBL document CHEMBL2440013, “New quaternary ammonium camphor derivatives and their antiviral activity, genotoxic effects and cytotoxicity” (Bioorg Med Chem, 2013).
Counter-ions that a name gives are not always drawn.

Key:
[1] = Toxicity in Escherichia coli BL21(DE3) expressing pET36b-gfp assessed as inhibition of IPTG-induced reporter protein GFP synthesis at 150 uM after 1.5 hrs by fluorophotometry relative to control; details: Escherichia coli BL21(DE3) cells expressing pET36b-gfp, read-out: Activity
How it was run: (§1)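 E. coli BL21(DE3) carrying the IPTG-inducible gfp plasmid was grown in LB at 37 °C with shaking to D600 0.4–0.5, then treated with compound for 1.5 h. OD600 and GFP emission 500–600 nm (excitation 491 nm) were read. Control cells were untreated, with 1 mM IPTG (final) added after 1.5 h. Fluorescence decreases of 20% and 50% versus control were counted as toxic and extremely toxic.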

Escherichia coli [2] = assay: Induction of mutagenicity in Escherichia coli BL21(DE3) expressing pRAC-gfp assessed as modulation of reporter protein GFP synthesis at 150 uM incubated for 1.5 hrs followed by plasmid maturation measured after 1.5 hrs by fluorophotometry relative to control; format: toxicity
[3] = Selectivity index, ratio of CTD50 for MDCK cells to EC50 for Influenza A virus California/07/09(H1N1) pdm09 infected in MDCK cells; format: toxicity, cell-based; details: dog, read-out: Selectivity Index
How it was run: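 CTD50 came from MDCK cells given twofold dilutions (1000–4 µg/ml) in MEM for 48 h at 37 °C, 5% CO2. CTD50 was the concentration halving OD versus control. SI is CTD50 divided by EC50 from the haemagglutination-based antiviral assay.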

[4] = Cytotoxicity against MDCK cells after 48 hrs by MTT assay; format: cell-based, Canis lupus familiaris; details: dog, read-out: CTD50
How it was run: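 MDCK cells were grown in MEM at 37 °C, 5% CO2 to a confluent monolayer. They were then exposed for 48 h to twofold dilutions (1000–4 µg/ml in MEM), washed twice with saline, and given MTT ([…] in saline) for 1 h. Formazan was dissolved in DMSO and OD read at 535 nm. Triplicates were run. CTD50 is the concentration halving OD versus control wells.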

[5] = Antiviral activity against Influenza virus A/California/07/09 (H1N1)pdm09 infected in MDCK cells assessed as inhibition of viral replication incubated for 1 hr prior to viral infection measured after 48 hrs by hemagglutination reaction; format: functional, cell-based, Influenza A virus (A/California/07/2009(H1N1))
How it was run: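 MDCK monolayers in MEM were pre-incubated with compound for 1 h at 37 °C before infection, then held 48 h at 37 °C in 5% CO2. Virus yield was read by haemagglutination: equal volumes of supernatant and 1% chicken erythrocytes, 60 min at room temperature. Triplicates were run. EC50 was the concentration that halved virus production (0.3 log10 EID50 titre drop).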

U-937 = assay: Cytotoxicity against human U937 cells after 72 hrs by MTT assay; format: functional
How it was run: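 Cells were grown in RPMI-1640 with 10% embryonic calf serum, 2 mmol/L L-glutamine, gentamicin and lincomycin. Compounds in DMSO were added, then 72 h at 37 °C, 5% CO2. Three wells per concentration, with untreated cells as control. 1% MTT for 4 h, DMSO for 15 min, OD 570 nm. CTD50 is the concentration killing 50% of cells.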

Escherichia coli [6] = assay: Induction of mutagenicity in Escherichia coli BL21(DE3) expressing pRAC-gfp assessed as induction of reporter protein GFP synthesis at 10 ug/ml incubated for 1.5 hrs followed by plasmid maturation measured after 1.5 hrs by fluorophotometry; format: toxicity
How it was run: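 BL21(DE3) carried pRAC-gfp, with GFP under the Proteus mirabilis recA regulatory region. Cells were grown in LB at 37 °C with shaking to OD600 0.4–0.5, given compound, grown 1.5 h, then held 1.5 h at 4–6 °C for chromophore maturation. OD600 and GFP emission (500–600 nm, excitation 491 nm) were measured. Controls were water (negative) and nalidixic acid […] (positive). Result is % change in GFP versus control.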

[7] = Toxicity in Escherichia coli BL21(DE3) expressing pET36b-gfp assessed as inhibition of IPTG-induced reporter protein GFP synthesis at 2 uM after 1.5 hrs by fluorophotometry relative to control; details: Escherichia coli BL21(DE3) cells expressing pET36b-gfp, read-out: Activity; how it was run: as §1
Escherichia coli [8] = assay: Induction of mutagenicity in Escherichia coli BL21(DE3) expressing pRAC-gfp assessed as modulation of reporter protein GFP synthesis at 2 uM incubated for 1.5 hrs followed by plasmid maturation measured after 1.5 hrs by fluorophotometry; format: toxicity

Row | Compound | selectivity ratio [3] | CC50 at 48 h [4] [µM] | EC50 ([5]; Influenza A virus, pdm09, MDCK) [µM] | other results
1 | CC[N+](CC)(CCCCCCCCC[N+](CC)(CC)CC/N=C1\C[C@H]2CC[C@]1(C)C2(C)C)CC/N=C1\C[C@H]2CC[C@]1(C)C2(C)C | 82 | 578 | 6.9 | inhibition at 1.5 h, 150 µM [1]: 65%; Activity (Escherichia coli [2]): 51%
2 | CCN(CC)CC/N=C1\C[C@H]2CC[C@]1(C)C2(C)C | 81 | 807 | 10 | 
3 | CC[N+](CC)(CCCCCCCC[N+](CC)(CC)CC/N=C1\C[C@H]2CC[C@]1(C)C2(C)C)CC/N=C1\C[C@H]2CC[C@]1(C)C2(C)C | 42 | 552 | 13.2 | inhibition at 1.5 h, 150 µM [1]: 67%; Activity (Escherichia coli [2]): 57%
4 | CC[N+](CC)(CCCCCC[N+](CC)(CC)CC/N=C1\C[C@H]2CC[C@]1(C)C2(C)C)CC/N=C1\C[C@H]2CC[C@]1(C)C2(C)C.[Br-].[Br-] | 21 | 1710 | 81.2 | CTD50 (U-937): 82.1 µM
5 | NC12CC3CC(CC(C3)C1)C2 [AMANTADINE] | 4 | 284 |  | EC50 ([5]; mdck): 64.2 µM
6 | CC[N+](CC)(CC)CC/N=C1\C[C@H]2CC[C@]1(C)C2(C)C | 13 | 1780 | 140 | 
7 | CC[N+](CC)(CC/N=C1\C[C@H]2CC[C@]1(C)C2(C)C)Cc1ccc(C[N+](CC)(CC)CC/N=C2\C[C@H]3CC[C@]2(C)C3(C)C)cc1 | 33 | 1450 | 43.4 | 
8 | CC[N+](CC)(CCCCCCCCCCCC[N+](CC)(CC)CC/N=C1\C[C@H]2CC[C@]1(C)C2(C)C)CC/N=C1\C[C@H]2CC[C@]1(C)C2(C)C | 2 | 128 | 59.9 | inhibition at 1.5 h, 150 µM [1]: 89%; Activity (Escherichia coli [2]): 74%
9 | CCn1cc(C(=O)O)c(=O)c2ccc(C)nc21 [NALIDIXIC ACID] |  |  |  | Activity (Escherichia coli [6]): 500%
10 | CC[N+](CC)(CCCCCCCCCC[N+](CC)(CC)CC/N=C1\C[C@H]2CC[C@]1(C)C2(C)C)CC/N=C1\C[C@H]2CC[C@]1(C)C2(C)C | 5 | 285 | 55.3 | inhibition at 1.5 h, 150 µM [1]: 78%; Activity (Escherichia coli [2]): 70%
11 | CC[N+](C)(CC)CC/N=C1\C[C@H]2CC[C@]1(C)C2(C)C |  | 1890 | 40.4 | 
12 | CC(N)C12CC3CC(CC(C3)C1)C2 (stereo unspecified) [RIMANTADINE HYDROCHLORIDE] | 5 | 335 | 67 | 
13 | CC[N+](CC)(CCCCC[N+](CC)(CC)CC/N=C1\C[C@H]2CC[C@]1(C)C2(C)C)CC/N=C1\C[C@H]2CC[C@]1(C)C2(C)C | 87 | 1280 | 14.7 | 
14 | CC12CCC(CC1=O)C2(C)C (single isomer, unassigned; (+)) [CAMPHOR] | 2 | 3290 |  | inhibition at 1.5 h, 2 µM [7]: 6%; Activity (Escherichia coli [8]): 5%; EC50 ([5]; mdck): 1640 µM
15 | CC(N)C1C[C@@H]2CC[C@H]1C2 (stereo partly specified) [DEITIFORIN] |  | 1270 |  | 
